Experiment [1] addresses T1, Thymidine kinase, cytosolic (Homo sapiens) (UniProt P04183).
T1 sequence (whole entry): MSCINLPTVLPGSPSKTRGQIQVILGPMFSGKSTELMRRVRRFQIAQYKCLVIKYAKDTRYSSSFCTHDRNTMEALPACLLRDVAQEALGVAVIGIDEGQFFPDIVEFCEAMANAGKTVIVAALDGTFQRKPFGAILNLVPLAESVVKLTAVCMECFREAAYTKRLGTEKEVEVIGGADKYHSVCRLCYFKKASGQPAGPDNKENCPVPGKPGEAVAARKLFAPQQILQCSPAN
As to the kind of experiment: […] thymidine kinase activity from K562 mammalian cells at 500 uM concentration. The class given is cell-based.

Experiment [2] can be described thus: Tested in vitro for anticancer activity against replication of murine Sarcoma 180 cell line after 72 h incubation. It is filed as functional. To be noted: Mus musculus, 180, 72 h; read-out: ED50 (the source's name). Summed up:
(§1)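 Suspension cultures at 37 °C, 5% CO₂. L1210, P388 and S-180 were grown in Fisher's medium and CCRF-CEM in RPMI 1640, each with 10% horse serum. Exponentially growing cells at 2 × 10⁴ cells/mL were exposed to various concentrations and counted at 24, 48 and 72 h. ED₅₀ for 50% growth inhibition at 72 h was estimated from dose-response curves, ≥2 independent experiments.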

For experiment [3], the system named is Thymidine kinase (Human herpesvirus 1). As to the kind of experiment: Antiviral activity against thymidine kinase from Herpes simplex virus type-1 (KOS Strain) infected HeLa (Bu-25-TK-) cells at 500 uM concentration.
For experiment [4], the system named is Thymidine kinase (Human herpesvirus 2). The experiment is described as follows: Antiviral activity against thymidine kinase from Herpes simplex virus type-2 (333 Strain) infected HeLa (Bu-25-TK-) cells at 500 uM concentration.
The subject of experiment [5] is P388. The experiment is described as follows: Tested in vitro for anticancer activity against replication of murine leukemia P388 cell line after 72 hr incubation. It is filed as functional. To be noted: Mus musculus, P388, 72 h; read-out: ED50 (the source's name). Summed up: as §1
The subject of experiment [6] is CCRF-CEM. The experiment is described as follows: Tested in vitro for anticancer activity against replication of human CCRF-CEM lymphoblastic cell line after 72 hr incubation. It is filed as functional. To be noted: read-out: ED50 (the source's name). An outline of the steps:
as §1

Experiment [7] relates to L1210. The experiment is described as follows: Tested in vitro for anticancer activity against replication of murine leukemia L1210 cell line after 72 hr incubation. The class given is functional. To be noted: Mus musculus, L1210, 72 h; read-out: ED50 (the source's name). Summed up:
as §1

Experiment [8] has as its system MT2. The experiment is described as follows: Antiviral activity against HIV-1(HTLV-III B) in MT-2 cells; Not active uM concentration. It is filed as functional, cell-based. To be noted: Homo sapiens. An outline of the steps: (§2)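 MT-2 cells, 1 × 10⁴ per well in triplicate wells, infected with HIV-1 (HTLV-III) at MOI 0.5 TCID₅₀/cell, then given serial drug dilutions. MTT added after 7 days. Antiviral effect taken from A₅₇₀ of infected cells compared with A₅₇₀ of uninfected drug-free cells. Concentrations tested up to 100 μM.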

For experiment [9], the system named is MT2. The experiment is described as follows: Antiviral activity against HIV-1(HTLV-III B) in MT-2 cells at 100 uM; Not active up to 100 uM concentration. To be noted: Homo sapiens. It is filed as functional, cell-based. Summed up: as §2

Usually inhibition stands for the drop in the measured response relative to a control, in per cent.

Activity calls are given as the source filed them. No cut-off for these calls is given here.

Regarding `Cc1cn([C@@H]2O[C@H](CO)[C@@H](O)[C@@H]2O)c(=O)[nH]c1=O`, the inhibition in experiment [1] was 5%.

Regarding `Cc1cn([C@@H]2O[C@H](CO)[C@@H](CO)[C@@H]2O)c(=O)[nH]c1=O`, the EC50 in experiment [2], in experiment [5], in experiment [6] and in experiment [7] was above 100 µM each time. Besides, the inhibition in [3] amounted to 11.7%; in experiment [4], 6.9%; in experiment [1] it was 0.7%.

Regarding `Cc1cn([C@H]2C[C@H](CN)[C@@H](CO)O2)c(=O)[nH]c1=O`, the EC50 in experiment [2], in [5], in experiment [6] and in [7] was above 100 µM in each case.

As to `Cc1cn([C@@H]2O[C@H](CO)[C@@H](CF)[C@@H]2O)c(=O)[nH]c1=O`, the EC50 in experiment [2], in [5], in [6] and in experiment [7] was above 100 µM in each case. Besides, the inhibition in experiment [3] turned out to be 13.8%; in [4], 10.9%; in experiment [1] it was 7.1%. In addition, the inhibition result in [8] was “inactive”.

As for `Cc1cn([C@H]2C[C@H](CN=[N+]=[N-])[C@@H](CO)O2)c(=O)[nH]c1=O`, the EC50 in experiment [2], in experiment [5], in experiment [6] and in experiment [7] was above 100 µM throughout. The inhibition entry in [8] was “inactive”.

Take `Cc1cn([C@@H]2O[C@H](CO)[C@@H](CO)[C@H]2O)c(=O)[nH]c1=O`: the EC50 in experiment [2], in experiment [5], in experiment [6] and in [7] was above 100 µM throughout. Besides, the inhibition in experiment [3] was 2.6%; in [4], 0%; in [1] it was 3%.

As to `Cc1cn([C@H]2C[C@H](CF)[C@@H](CO)O2)c(=O)[nH]c1=O`, the inhibition entry in experiment [9] is “inactive”. Moreover, the EC50 in experiment [2], in experiment [5], in experiment [6] and in [7] was above 100 µM throughout. Besides, the inhibition in [3] stood at 85.2%; in experiment [4], 4%; in experiment [1], 5.4%.

`Cc1cn([C@H]2C[C@H](CO)[C@@H](CO)O2)c(=O)[nH]c1=O`: the EC50 came to 10 µM in [2], 5 µM in [5], 1 µM in [6] and 50 µM in experiment [7]. The inhibition in experiment [3] was found to be 59.1%; in experiment [4], 0%; in [1] it was 3%.

Regarding `Cc1cn([C@@H]2O[C@H](CO)[C@@H](CN)[C@H]2O)c(=O)[nH]c1=O`, the EC50 in experiment [2], in [5], in [6] and in [7] was above 100 µM each time.

With `Cc1cn([C@@H]2O[C@H](CO)[C@@H](CN=[N+]=[N-])[C@H]2O)c(=O)[nH]c1=O`, the EC50 in [2], in experiment [5], in [6] and in experiment [7] was above 100 µM throughout. Further, the inhibition result in experiment [8] is “inactive”.

As for `Cc1cn([C@@H]2O[C@H](CO)[C@@H](CF)[C@H]2O)c(=O)[nH]c1=O`, the inhibition entry in experiment [9] is “inactive”. Besides, the EC50 in [2], in experiment [5], in experiment [6] and in [7] was above 100 µM each time. The inhibition in experiment [3] amounted to 7%; in experiment [4] it was 4.9%; in experiment [1], 2.5%.

Turning to `Cc1cn([C@@H]2O[C@H](CO)[C@@H](CN=[N+]=[N-])[C@@H]2O)c(=O)[nH]c1=O`, the EC50 in experiment [2] is above 100 µM; in [5], above 100 µM; in experiment [6], above 100 µM; in [7], 10 µM. In addition, the inhibition entry in experiment [8] is “inactive”.

On to `Cc1cn([C@@H]2O[C@H](CO)[C@@H](CN)[C@@H]2O)c(=O)[nH]c1=O`, for which the EC50 in experiment [2], in experiment [5], in experiment [6] and in [7] was above 100 µM throughout.

The values above are taken from ChEMBL document CHEMBL1127086, “Syntheses and biological evaluations of 3'-deoxy-3'-C-branched-chain-substituted nucleosides” (1993).
